Tests used:
[1] = target: ALR2 (Homo sapiens, UniProt P15121); test: ALR2 in vitro enzyme inhibition assay; type: biochemical; details: for selectivity of inhibition, ALR2 versus ALR1 (in words): judged from ALR1 and ALR2 in vitro inhibition data
[2] = tested on: advanced glycation end products (AGEs); test: Bovine serum albumin glycation; type: biochemical; details: BSA 1 mg mL–1, 0.5 M glucose, test compound (1 mM), pH 7.4, 50 °C, 4 days; AG positive control 100 μM
In short: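 BSA and glucose were incubated in 0.1 M PBS, in the dark, with or without test compound. AGE fluorescence was read at excitation 350 nm and emission 460 nm. Percent inhibition was calculated from the glucose-dependent fluorescence increase (BSA ± glucose), compared with the BSA + glucose signal with or without test compound. A vehicle served as the negative control. Values are mean ± S.E.M. of three independent incubations, with Student t-test vs aminoguanidine.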

[3] = DPPH free-radical scavenging; details: DPPH 0.025 mg mL–1 in methanol, 100 μM test compound, 517 nm
In short: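 Test compound mixed with methanolic DPPH and read spectrophotometrically. Percent scavenging is calculated from absorbance of sample relative to control. Ascorbic acid is the positive control.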

[4] = target: ALR1 (Bos taurus, UniProt Q3ZCJ2); test: ALR1 in vitro enzyme inhibition assay; type: biochemical, calf
Sequence of ALR1 (Q3ZCJ2 whole entry): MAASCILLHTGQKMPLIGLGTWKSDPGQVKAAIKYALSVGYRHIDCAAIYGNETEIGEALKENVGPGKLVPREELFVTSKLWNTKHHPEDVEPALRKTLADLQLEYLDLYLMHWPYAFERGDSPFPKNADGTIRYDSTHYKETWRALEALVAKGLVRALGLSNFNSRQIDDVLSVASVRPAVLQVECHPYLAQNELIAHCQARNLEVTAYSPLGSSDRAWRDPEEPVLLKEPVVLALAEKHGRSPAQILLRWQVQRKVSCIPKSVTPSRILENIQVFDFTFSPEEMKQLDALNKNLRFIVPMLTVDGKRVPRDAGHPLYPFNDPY
In short: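 Enzyme in sodium phosphate buffer pH 6.2, preincubated 10 min at 32 °C with test compound and substrate, without NADPH. Reaction started with NADPH and followed for 5 min. Absorbance read before and after cofactor addition gives % inhibition. Compound dissolved in DMSO and diluted in water to 0.1% DMSO in assay. Valproic acid is the standard. IC50 from nonlinear regression of log concentration vs remaining activity.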

Structure (SMILES)	IC50 [1]	selectivity of inhibition, ALR2 versus ALR1 (in words) [1]	IC50 [4]	% inhibition of AGEs (advanced glycation end-product formation) [2]	% FRSA (percent free-radical scavenging activity) [3]
Cc1ccc(O)c(C=NNC(=S)Nc2c(C)cccc2C)c1 [3i, N-(2,6-Dimethylphenyl)-2-(2-hydroxy-5-methylbenzylidene)hydrazinecarbothioamide]	2.06 ± 0.057 µM	strong but nonselective inhibition of ALR1 and ALR2	2.14 ± 0.031 µM	64.41%	71.34%
Cc1ccc(O)c(C=NNC(=S)Nc2ccc(F)cc2F)c1 [3j, N-(2,4-Difluorophenyl)-2-(2-hydroxy-5-methylbenzylidene)hydrazinecarbothioamide]	4.95 ± 0.066 µM	strong and selective inhibition of ALR2	–	61.60%	66.57%
Cc1ccc(O)c(C=NNC(=S)Nc2ccccc2)c1 [3a, 2-(2-Hydroxy-5-methylbenzylidene)-N-phenylhydrazinecarbothioamide]	4.99 ± 0.035 µM	strong but nonselective inhibition of ALR1 and ALR2	5.13 ± 0.037 µM	59.12%	56.78%
Cc1ccc(O)c(C=NNC(=S)NCc2ccc(Cl)cc2)c1 [3d, N-(4-Chlorobenzyl)-2-(2-hydroxy-5-methylbenzylidene)hydrazinecarbothioamide]	–	–	–	62.81%	61.34%
N=C(N)NN [6-AG, 6-Aminoguanidine, reference compound]	–	–	–	79.34%	–
COc1cccc(NC(=S)NN=Cc2cc(C)ccc2O)c1 [3c, 2-(2-Hydroxy-5-methylbenzylidene)-N-(3-methoxyphenyl)hydrazinecarbothioamide]	1.42 ± 0.024 µM	strong and selective inhibition of ALR2	–	66.40%	65.67%
Cc1ccc(NC(=S)NN=Cc2cc(C)ccc2O)c(C)c1 [3b, N-(2,4-Dimethylphenyl)-2-(2-hydroxy-5-methylbenzylidene)hydrazinecarbothioamide]	2.55 ± 0.021 µM	strong and selective inhibition of ALR2	–	50.78%	63.24%
Cc1ccc(O)c(C=NNC(=S)NC2CCCCC2)c1 [3f, N-Cyclohexyl-2-(2-hydroxy-5-methylbenzylidene)hydrazinecarbothioamide]	–	–	–	59.86%	57.84%
Cc1ccc(NC(=S)NN=Cc2cc(C)ccc2O)cc1 [3h, 2-(2-Hydroxy-5-methylbenzylidene)-N-(p-tolyl)hydrazinecarbothioamide]	3.8 ± 0.072 µM	strong but nonselective inhibition of ALR1 and ALR2	15.8 ± 0.027 µM	–	64.94%
Cc1ccc(O)c(C=NNC(=S)NCc2ccccc2)c1 [3e, N-Benzyl-2-(2-hydroxy-5-methylbenzylidene)hydrazinecarbothioamide]	–	–	–	56.73%	65.66%
Cc1ccc(O)c(C=NNC(=S)NCCc2ccccc2)c1 [3o, 2-(2-Hydroxy-5-methylbenzylidene)-N-phenethylhydrazinecarbothioamide]	12.15 ± 0.083 µM	strong and selective inhibition of ALR2	–	–	68.56%
Cc1ccc(O)c(C=NNC(=S)Nc2ccccc2C)c1 [3m, 2-(2-Hydroxy-5-methylbenzylidene)-N-(o-tolyl)hydrazinecarbothioamide]	1.96 ± 0.029 µM	strong but nonselective inhibition of ALR1 and ALR2	4.57 ± 0.076 µM	53.08%	63.87%

Further lines, with some results ahead:

IC50 [1]	selectivity of inhibition, ALR2 versus ALR1 (in words) [1]	IC50 [4]	Structure (SMILES)	% inhibition of AGEs (advanced glycation end-product formation) [2]	% FRSA (percent free-radical scavenging activity) [3]
14.03 ± 0.047 µM	strong and selective inhibition of ALR2	–	Cc1ccc(O)c(C=NNC(=S)Nc2cccc(F)c2)c1 [3k, N-(3-Fluorophenyl)-2-(2-hydroxy-5-methylbenzylidene)hydrazinecarbothioamide]	–	53.88%
8.37 ± 0.062 µM	strong and selective inhibition of ALR2	–	Cc1ccc(O)c(C=NNC(=S)Nc2ccc(Br)cc2)c1 [3g, N-(4-Bromophenyl)-2-(2-hydroxy-5-methylbenzylidene)hydrazinecarbothioamide]	51.33%	53.56%
10.67 ± 0.064 µM	strong and selective inhibition of ALR2	–	Cc1ccc(O)c(C=NNC(=S)Nc2ccc(N(C)C)cc2)c1 [3p, N-(4-(Dimethylamino)phenyl)-2-(2-hydroxy-5-methylbenzylidene)hydrazinecarbothioamide]	64.81%	71.53%
3.11 ± 0.038 µM	strong and selective inhibition of ALR2	–	Cc1ccc(O)c(C=NNC(=S)Nc2ccc(C(C)C)cc2)c1 [3n, 2-(2-Hydroxy-5-methylbenzylidene)-N-(4-isopropylphenyl)hydrazinecarbothioamide]	68.66%	55.93%
3.8 ± 0.027 µM	strong and selective inhibition of ALR2	–	Cc1ccc(O)c(C=NNC(=S)Nc2ccc(Cl)cc2)c1 [3l, N-(4-Chlorophenyl)-2-(2-hydroxy-5-methylbenzylidene)hydrazinecarbothioamide]	56.61%	62.44%

From article PMC9352332 (ACS Omega, 2022)
